# Laboratory results taken from publication PMC10937199 (ESMO Open, 2024).
# Read-outs that look alike come from different tables or passages of the source.
# What was measured:
# advanced solid tumors [1] = experiment: Best overall response per RECIST version 1.1, Part FE; format: in vivo, human
# advanced solid tumors [2] = experiment: Disease control by baseline PD-L1 and DNA-PK immunohistochemistry; format: in vivo, human
# Method in brief: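 Immunohistochemistry on pretreatment archival tumor tissue; in Parts A and B, fresh samples were taken when no archival tissue was available. DNA-PK staining was scored as an H-score combining prevalence and staining intensity, then related to disease control.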
# [3] = system: patients with advanced solid tumors; conditions: Part A
# [4] = healthy volunteers; cited from earlier work
# [5] = system: patients with advanced solid tumors; experiment: Safety; format: in vivo, human; conditions: Part FE
smiles,measurement,setting,value
COc1ccc([C@@H](O)c2cc(-c3ncnc4cc(N5CCOCC5)ccc34)c(F)cc2Cl)nn1 [Peposertib],Best overall response of stable disease (SD) or non-CR/non-PD,advanced solid tumors [1]; all dose levels,33.3%
same,Patients with a PR,"advanced solid tumors [1]; all patients, response at 200 mg b.i.d.",one of nine
same,Patients with SD among PD-L1+ tumors,advanced solid tumors [2]; Part A,two of seven
same,Patients with SD among PD-L1− tumors,advanced solid tumors [2]; Part A,two of 17
same,Patients with SD among PD-L1+ tumors,advanced solid tumors [2]; Part B,two of seven
same,Patients with SD among PD-L1− tumors,advanced solid tumors [2]; Part B,three of nine
same,Association between DNA-PK H-score and disease control,"advanced solid tumors [2]; Parts A, B and FE",No association
same,DLT by preferred term: Acute kidney injury,[3]; 100 mg b.i.d.,0 n (%)
same,DLT by preferred term: Febrile neutropenia,[3]; 100 mg b.i.d.,0 n (%)
same,DLT by preferred term: Neutropenia,[3]; 100 mg b.i.d.,0 n (%)
same,DLT by preferred term: Neutrophil count decreased,[3]; 100 mg b.i.d.,0 n (%)
same,DLT by preferred term: Pneumonitis,[3]; 100 mg b.i.d.,0 n (%)
same,DLT by preferred term: Pyrexia,[3]; 100 mg b.i.d.,0 n (%)
same,DLT by preferred term: Rash,[3]; 100 mg b.i.d.,0 n (%)
same,DLTs per patient: 1,[3]; 100 mg b.i.d.,0 n (%)
same,DLTs per patient: 2,[3]; 100 mg b.i.d.,0 n (%)
same,DLTs per patient: ≥3,[3]; 100 mg b.i.d.,0 n (%)
same,Patients with DLT,[3]; 100 mg b.i.d.,0 n (%)
same,DLT by preferred term: Acute kidney injury,[3]; 200 mg b.i.d.,0 n (%)
same,DLT by preferred term: Febrile neutropenia,[3]; 200 mg b.i.d.,0 n (%)
same,DLT by preferred term: Neutropenia,[3]; 200 mg b.i.d.,0 n (%)
same,DLT by preferred term: Neutrophil count decreased,[3]; 200 mg b.i.d.,0 n (%)
same,DLT by preferred term: Pneumonitis,[3]; 200 mg b.i.d.,0 n (%)
same,DLT by preferred term: Pyrexia,[3]; 200 mg b.i.d.,0 n (%)
same,DLT by preferred term: Rash,[3]; 200 mg b.i.d.,0 n (%)
same,DLTs per patient: 1,[3]; 200 mg b.i.d.,0 n (%)
same,DLTs per patient: 2,[3]; 200 mg b.i.d.,0 n (%)
same,DLTs per patient: ≥3,[3]; 200 mg b.i.d.,0 n (%)
same,Patients with DLT,[3]; 200 mg b.i.d.,0 n (%)
same,DLT by preferred term: Acute kidney injury,[3]; 250 mg b.i.d.,0 n (%)
same,DLT by preferred term: Febrile neutropenia,[3]; 250 mg b.i.d.,0 n (%)
same,DLT by preferred term: Neutropenia,[3]; 250 mg b.i.d.,0 n (%)
same,DLT by preferred term: Neutrophil count decreased,[3]; 250 mg b.i.d.,0 n (%)
same,DLT by preferred term: Pneumonitis,[3]; 250 mg b.i.d.,1 (50.0) n (%)
same,DLT by preferred term: Pyrexia,[3]; 250 mg b.i.d.,0 n (%)
same,DLT by preferred term: Rash,[3]; 250 mg b.i.d.,0 n (%)
same,DLTs per patient: 1,[3]; 250 mg b.i.d.,1 (50.0) n (%)
same,DLTs per patient: 2,[3]; 250 mg b.i.d.,0 n (%)
same,DLTs per patient: ≥3,[3]; 250 mg b.i.d.,0 n (%)
same,Patients with DLT,[3]; 250 mg b.i.d.,1 (50.0) n (%)
same,DLT by preferred term: Acute kidney injury,[3]; 300 mg b.i.d.,0 n (%)
same,DLT by preferred term: Febrile neutropenia,[3]; 300 mg b.i.d.,0 n (%)
same,DLT by preferred term: Neutropenia,[3]; 300 mg b.i.d.,0 n (%)
same,DLT by preferred term: Neutrophil count decreased,[3]; 300 mg b.i.d.,0 n (%)
same,DLT by preferred term: Pneumonitis,[3]; 300 mg b.i.d.,1 (25.0) n (%)
same,DLT by preferred term: Pyrexia,[3]; 300 mg b.i.d.,0 n (%)
same,DLT by preferred term: Rash,[3]; 300 mg b.i.d.,0 n (%)
same,DLTs per patient: 1,[3]; 300 mg b.i.d.,1 (25.0) n (%)
same,DLTs per patient: 2,[3]; 300 mg b.i.d.,0 n (%)
same,DLTs per patient: ≥3,[3]; 300 mg b.i.d.,0 n (%)
same,Patients with DLT,[3]; 300 mg b.i.d.,1 (25.0) n (%)
same,DLT by preferred term: Acute kidney injury,[3]; 400 mg b.i.d.,1 (25.0) n (%)
same,DLT by preferred term: Febrile neutropenia,[3]; 400 mg b.i.d.,1 (25.0) n (%)
same,DLT by preferred term: Neutropenia,[3]; 400 mg b.i.d.,1 (25.0) n (%)
same,DLT by preferred term: Neutrophil count decreased,[3]; 400 mg b.i.d.,1 (25.0) n (%)
same,DLT by preferred term: Pneumonitis,[3]; 400 mg b.i.d.,0 n (%)
same,DLT by preferred term: Pyrexia,[3]; 400 mg b.i.d.,1 (25.0) n (%)
same,DLT by preferred term: Rash,[3]; 400 mg b.i.d.,1 (25.0) n (%)
same,DLTs per patient: 1,[3]; 400 mg b.i.d.,1 (25.0) n (%)
same,DLTs per patient: 2,[3]; 400 mg b.i.d.,1 (25.0) n (%)
same,DLTs per patient: ≥3,[3]; 400 mg b.i.d.,1 (25.0) n (%)
same,Patients with DLT,[3]; 400 mg b.i.d.,3 (75.0) n (%)
same,Food effect,[4],only a mild food effect
same,Serious TEAE: sepsis,[5]; 100 mg b.i.d.,2/4
same,IRR,"[5]; 100 mg b.i.d., all grade",1 (25.0) n (%)
same,Immune-related AE,"[5]; 100 mg b.i.d., all grade",0 n (%)
same,Serious TEAE,"[5]; 100 mg b.i.d., all grade",2 (50.0) n (%)
same,"Serious TEAE, peposertib related","[5]; 100 mg b.i.d., all grade",1 (25.0) n (%)
same,"Serious TEAE, treatment related","[5]; 100 mg b.i.d., all grade",1 (25.0) n (%)
same,TEAE,"[5]; 100 mg b.i.d., all grade",4 (100.0) n (%)
same,TEAE leading to death,"[5]; 100 mg b.i.d., all grade",1 (25.0) n (%)
same,"TEAE, peposertib related","[5]; 100 mg b.i.d., all grade",3 (75.0) n (%)
same,"TEAE, treatment related","[5]; 100 mg b.i.d., all grade",3 (75.0) n (%)
same,Treatment-related AE leading to death,"[5]; 100 mg b.i.d., all grade",0 n (%)
same,IRR,"[5]; 100 mg b.i.d., grade ≥3",0 n (%)
same,Immune-related AE,"[5]; 100 mg b.i.d., grade ≥3",0 n (%)
same,Serious TEAE,"[5]; 100 mg b.i.d., grade ≥3",2 (50.0) n (%)
same,"Serious TEAE, peposertib related","[5]; 100 mg b.i.d., grade ≥3",1 (25.0) n (%)
same,"Serious TEAE, treatment related","[5]; 100 mg b.i.d., grade ≥3",1 (25.0) n (%)
same,TEAE,"[5]; 100 mg b.i.d., grade ≥3",3 (75.0) n (%)
same,TEAE leading to death,"[5]; 100 mg b.i.d., grade ≥3",1 (25.0) n (%)
same,"TEAE, peposertib related","[5]; 100 mg b.i.d., grade ≥3",1 (25.0) n (%)
same,"TEAE, treatment related","[5]; 100 mg b.i.d., grade ≥3",1 (25.0) n (%)
same,Treatment-related AE leading to death,"[5]; 100 mg b.i.d., grade ≥3",0 n (%)
same,IRR,"[5]; 200 mg b.i.d., all grade",1 (20.0) n (%)
same,Immune-related AE,"[5]; 200 mg b.i.d., all grade",2 (40.0) n (%)
same,Serious TEAE,"[5]; 200 mg b.i.d., all grade",3 (60.0) n (%)
same,"Serious TEAE, peposertib related","[5]; 200 mg b.i.d., all grade",1 (20.0) n (%)
same,"Serious TEAE, treatment related","[5]; 200 mg b.i.d., all grade",2 (40.0) n (%)
same,TEAE,"[5]; 200 mg b.i.d., all grade",5 (100.0) n (%)
same,TEAE leading to death,"[5]; 200 mg b.i.d., all grade",1 (20.0) n (%)
same,"TEAE, peposertib related","[5]; 200 mg b.i.d., all grade",5 (100.0) n (%)
same,"TEAE, treatment related","[5]; 200 mg b.i.d., all grade",5 (100.0) n (%)
same,Treatment-related AE leading to death,"[5]; 200 mg b.i.d., all grade",0 n (%)
same,IRR,"[5]; 200 mg b.i.d., grade ≥3",1 (20.0) n (%)
same,Immune-related AE,"[5]; 200 mg b.i.d., grade ≥3",2 (40.0) n (%)
same,Serious TEAE,"[5]; 200 mg b.i.d., grade ≥3",3 (60.0) n (%)
same,"Serious TEAE, peposertib related","[5]; 200 mg b.i.d., grade ≥3",1 (20.0) n (%)
same,"Serious TEAE, treatment related","[5]; 200 mg b.i.d., grade ≥3",2 (40.0) n (%)
same,TEAE,"[5]; 200 mg b.i.d., grade ≥3",4 (80.0) n (%)
same,TEAE leading to death,"[5]; 200 mg b.i.d., grade ≥3",1 (20.0) n (%)
same,"TEAE, peposertib related","[5]; 200 mg b.i.d., grade ≥3",3 (60.0) n (%)
same,"TEAE, treatment related","[5]; 200 mg b.i.d., grade ≥3",4 (80.0) n (%)
same,Treatment-related AE leading to death,"[5]; 200 mg b.i.d., grade ≥3",0 n (%)
same,Discontinuation of all study treatments due to AEs,[5]; all dose levels,4 (44.4%)
same,Peposertib-related TEAE: diarrhea,[5]; all dose levels,4 (44.4%)
same,Peposertib-related TEAE: fatigue,[5]; all dose levels,5 (55.6%)
